In ChEMBL document CHEMBL1137736, “Substituted quinolinyl chalcones and quinolinyl pyrimidines as a new class of anti-infective agents” (Eur J Med Chem, 2009) one finds MIC and Activity data, which are given here for eleven compounds.

In general, MIC refers to the smallest concentration in the dilution series that meets the test's criterion for growth inhibition.

For data set [1], the system named is Mycobacterium tuberculosis. The data set can be described thus: Antitubercular activity against Mycobacterium tuberculosis H37Rv after 4 weeks by serial twofold dilution method. Type of data set: functional. A digest of the protocol: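 Serial twofold dilutions of a 1.0 mg/mL DMSO stock were incorporated into Middlebrook 7H10 agar slants with OADC. H37Rv grown on Lowenstein–Jensen medium was harvested in N-saline with 0.05% Tween-80 and dispersed with glass beads into a single-cell suspension. The working inoculum was 2 107 cfu/mL. MIC was the lowest concentration giving complete growth inhibition.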

The subject of data set [2] is Plasmodium falciparum. The data set can be described thus: Antimalarial activity as inhibition of schizont maturation against Plasmodium falciparum NF54 after 36 - 40 hrs. It is filed as functional. In short, it runs like this: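 P. falciparum NF-54 kept in RPMI-1640 with 25 mM HEPES, 1% D-glucose, 0.23% sodium bicarbonate and 10% heat-inactivated human serum. Compounds tested in duplicate at 0.25–[…] in 96-well microassay with parasitized cells, 37 C, candle jar, 36–40 h. Giemsa-stained smears scored for ring maturation to schizonts. MIC is lowest concentration blocking complete schizont maturation.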

The nature of data set [3]: Cytotoxicity against mouse BMDM cells after 5 days by MTS assay. It is filed as cell-based. As to conditions: 120 h. In short, it runs like this: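 Mouse bone-marrow-derived macrophages plated at 10^5 cells/well in DMEM with antibiotics, 10% FBS, 15% (v/v) L-929 conditioned supernatant and non-essential amino acids. After compound exposure, incubated 5 days at 37 C, 5% CO2. MTS added and A490 read after 2 h, with DMSO wells as 100% survival. Toxic means 50% inhibition at 10-fold the MIC.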
In general terms: Tetrazolium assays rely on reduction of a dye to a coloured formazan, in cell work by metabolically active cells.

The test system of data set [4] is Vero. The experiment in a line: Cytotoxicity against african green monkey Vero cells after 24 hrs by MTS assay. As to conditions: chlorocebus sabaeus. It is filed as cell-based. A digest of the protocol:
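VERO cells seeded at 10^4 cells/well in MEM with antibiotics and 10% FBS, incubated 24 h (37 C, 5% CO2). Medium then replaced by 5% FBS, antibiotic-free medium with compound or DMSO for 24 h. MTS added and A490 read after 2 h, with DMSO wells as 100% survival. Toxic means 50% inhibition at 10-fold the MIC.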

≈ marks a conversion by molar mass, not a printed value. Calls of active or inactive are those of the source.

Take `O=C(/C=C/c1ccc(Cl)cc1)c1ccc(Nc2ccnc3cc(Cl)ccc23)cc1`: the MIC in data set [1] (672 h) was 6.25 µg/mL (≈ 14.9 µM). In addition, the MIC entry in data set [2] was “inactive”.
Take `COc1cccc(/C=C/C(=O)c2ccc(Nc3ccnc4cc(Cl)ccc34)cc2)c1OC`: the minimum inhibitory concentration (MIC) in data set [1] (672 h) was 3.12 µg/mL (≈ 7.01 µM). Besides, the Activity entry in data set [3] and in data set [4] was “Non-toxic” each time. In addition, the MIC entry in data set [2] is “inactive”.
As for `CC(C)c1ccc(-c2cc(-c3ccc(Nc4ccnc5cc(Cl)ccc45)cc3)nc(N)n2)cc1`, the MIC is 6.25 µg/mL (≈ 13.4 µM) in data set [1] (672 h) and 1 µg/mL (≈ 2.15 µM) in data set [2].
Take `CSc1ccc(-c2cc(-c3ccc(Nc4ccnc5cc(Cl)ccc45)cc3)nc(N)n2)cc1`: the MIC entry in data set [1] is “inactive”. Moreover, in data set [2], inhibition of growth (MIC) required 1 µg/mL (≈ 2.13 µM).
In turn, `COc1ccc(OC)c(/C=C/C(=O)c2ccc(Nc3ccnc4cc(Cl)ccc34)cc2)c1` registered an MIC in data set [1] (672 h) of 3.12 µg/mL (≈ 7.01 µM). Further, the Activity result in data set [3] and in data set [4] was “Non-toxic” throughout. Also, the MIC entry in data set [2] was “inactive”.
As for `COc1ccc(-c2cc(-c3ccc(Nc4ccnc5cc(Cl)ccc45)cc3)nc(N)n2)cc1`, the MIC result in data set [1] is “inactive”. The compound also came in with an MIC in data set [2] of 2 µg/mL (≈ 4.41 µM).
In data set [2], `CCN(CC)CCCC(C)Nc1ccnc2cc(Cl)ccc12` (stereo unspecified) [CHLOROQUINE] gave an MIC of 0.125 µg/mL (≈ 0.391 µM).
In data set [1] (672 h), `COc1cc(-c2cc(-c3ccc(Nc4ccnc5cc(Cl)ccc45)cc3)nc(N)n2)cc(OC)c1OC` had an MIC of 12.5 µg/mL (≈ 24.3 µM). Also, the MIC entry in data set [2] was “inactive”.
In turn, `Nc1nc(-c2ccc(Nc3ccnc4cc(Cl)ccc34)cc2)cc(-c2ccco2)n1` returned an MIC in data set [1] (672 h) of 12.5 µg/mL (≈ 30.2 µM). Besides, in data set [2], the MIC entry was “inactive”.
`NC(=O)c1cnccn1` [PYRAZINAMIDE] registered an MIC in data set [1] (672 h) of 50 µg/mL (≈ 406 µM). Further, the Activity result in data set [3] and in data set [4] was “Non-toxic” throughout.
As for `Nc1nc(-c2ccc(Nc3ccnc4cc(Cl)ccc34)cc2)cc(-c2cccnc2)n1`, in data set [1], the MIC entry was “inactive”. Also, the MIC in data set [2] was found to be 1 µg/mL (≈ 2.35 µM).
